Measured values reported in ChEMBL document CHEMBL1681713, “Lead detoxification activities and ADMET hepatotoxicities of a class of novel 5-(1-carbonyl-L-amino-acid)-2,2-dimethyl-[1,3]dithiolane-4-carboxylic acids” (Bioorg Med Chem Lett, 2011).

Key:
Liver [1] = assay: Detoxification activity against lead-induced toxicity in mouse assessed as reduction lead level in liver per gram of organ at 0.4 mmol/kg, ip qd for 5 days measured 24 hrs last post dose by synchrotron X-ray fluorescence analysis; type: functional
Procedure, shortened: (§1)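 Lead-loaded mice were given normal saline vehicle (negative control) or test agent at 0.2, 0.4 or 0.6 mmol/kg. Lead was measured in liver, kidney, left femur and brain and reported as mean ± SD µg Pb/g organ against the NS group.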

Liver [2] = assay: Toxicity in mouse assessed as effect on copper level in liver per gram of organ at 0.4 mmol/kg, ip qd for 5 days; type: organism-based; conditions: in vivo, 120 h
Brain [3] = assay: Toxicity in mouse assessed as effect on manganese level in brain per gram of organ at 0.4 mmol/kg, ip qd for 5 days; type: organism-based; conditions: in vivo, 120 h
Brain [4] = assay: Toxicity in mouse assessed as effect on iron level in brain per gram of organ at 0.4 mmol/kg, ip qd for 5 days; type: organism-based; conditions: in vivo, 120 h
Mus musculus = assay: Toxicity in mouse assessed as change in bodyweight at 0.4 mmol/kg, ip qd for 5 days; type: organism-based; conditions: in vivo, 120 h
Procedure, shortened: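 Lead-loaded mice were given normal saline vehicle or test agent at 0.4 mmol/kg. Body weights were recorded and compared with the NS group to assess growth.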

Brain [5] = assay: Toxicity in mouse assessed as effect on zinc level in brain per gram of organ at 0.4 mmol/kg, ip qd for 5 days; type: organism-based; conditions: in vivo, 120 h
Liver [6] = assay: Toxicity in mouse assessed as effect on manganese level in liver per gram of organ at 0.4 mmol/kg, ip qd for 5 days; type: organism-based; conditions: in vivo, 120 h
Liver [7] = assay: Toxicity in mouse assessed as effect on iron level in liver per gram of organ at 0.4 mmol/kg, ip qd for 5 days; type: organism-based; conditions: in vivo, 120 h
Kidney [8] = assay: Toxicity in mouse assessed as effect on zinc level in kidney per gram of organ at 0.4 mmol/kg, ip qd for 5 days; type: organism-based; conditions: in vivo, 120 h
Kidney [9] = assay: Toxicity in mouse assessed as effect on manganese level in kidney per gram of organ at 0.4 mmol/kg, ip qd for 5 days; type: organism-based; conditions: in vivo, 120 h
[10] = Detoxification activity against lead-induced toxicity in mouse assessed as reduction lead level in feces at 0.4 mmol/kg, ip qd for 5 days measured 24 hrs last post dose by synchrotron X-ray fluorescence analysis; type: functional
Procedure, shortened: (§2)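 Lead-loaded mice were given normal saline vehicle, DL-penicillamine or NaDMS (positive controls), or test agent, each at 0.4 mmol/kg; n = 12 per group. Lead was measured in feces and urine and reported as mean ± SD µg Pb/g excrement against the NS group.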

Liver [11] = assay: Toxicity in mouse assessed as effect on zinc level in liver per gram of organ at 0.4 mmol/kg, ip qd for 5 days; type: organism-based; conditions: in vivo, 120 h
Caco-2 = assay: Efflux ratio of permeability […] in human Caco2 cells at 4 mM up to 120 mins by HPLC analysis; type: ADME, cell-based; conditions: caco-2, 2 h, 4000 µM
Procedure, shortened: (§3)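 Permeability measured across Caco-2 cell monolayers.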

Kidney [12] = assay: Toxicity in mouse assessed as effect on copper level in kidney per gram of organ at 0.4 mmol/kg, ip qd for 5 days; type: organism-based; conditions: in vivo, 120 h
[13] = Detoxification activity against lead-induced toxicity in mouse assessed as reduction lead level in urine at 0.4 mmol/kg, ip qd for 5 days measured 24 hrs last post dose by synchrotron X-ray fluorescence analysis; type: functional; procedure, shortened: as §2
Kidney [14] = assay: Toxicity in mouse assessed as effect on iron level in kidney per gram of organ at 0.4 mmol/kg, ip qd for 5 days; type: organism-based; conditions: in vivo, 120 h
[15] = Apparent permeability from apical to basolateral side of human Caco2 cells at 4 mM up to 120 mins by HPLC analysis; type: ADME, cell-based; conditions: Caco-2; procedure, shortened: as §3
Brain [16] = assay: Toxicity in mouse assessed as effect on calcium level in brain per gram of organ at 0.4 mmol/kg, ip qd for 5 days; type: organism-based; conditions: in vivo, 120 h
[17] = Apparent permeability from basolateral to apical side of human Caco2 cells at 4 mM up to 120 mins by HPLC analysis; type: ADME, cell-based; conditions: Caco-2; procedure, shortened: as §3
Femur = assay: Detoxification activity against lead-induced toxicity in mouse assessed as reduction lead level in femurs per gram of organ at 0.4 mmol/kg, ip qd for 5 days measured 24 hrs last post dose by synchrotron X-ray fluorescence analysis; type: functional; procedure, shortened: as §1
Brain [18] = assay: Toxicity in mouse assessed as effect on copper level in brain per gram of organ at 0.4 mmol/kg, ip qd for 5 days; type: organism-based; conditions: in vivo, 120 h
Kidney [19] = assay: Detoxification activity against lead-induced toxicity in mouse assessed as reduction lead level in kidney per gram of organ at 0.4 mmol/kg, ip qd for 5 days measured 24 hrs last post dose by synchrotron X-ray fluorescence analysis; type: functional; procedure, shortened: as §1
Brain [20] = assay: Detoxification activity against lead-induced toxicity in mouse assessed as reduction lead level in brain per gram of organ at 0.4 mmol/kg, ip qd for 5 days measured 24 hrs last post dose by synchrotron X-ray fluorescence analysis; type: functional; procedure, shortened: as §1
Kidney [21] = assay: Toxicity in mouse assessed as effect on calcium level in kidney per gram of organ at 0.4 mmol/kg, ip qd for 5 days; type: organism-based; conditions: in vivo, 120 h
Liver [22] = assay: Toxicity in mouse assessed as effect on calcium level in liver per gram of organ at 0.4 mmol/kg, ip qd for 5 days; type: organism-based; conditions: in vivo, 120 h

| Compound | Activity (Liver [1]) [µg/g] | Activity (Liver [2]) [µg/g] | Activity (Brain [3]) [µg/g] | Activity (Brain [4]) [µg/g] | Activity (Mus musculus) [g] | Activity (Brain [5]) [µg/g] | Activity (Liver [6]) [µg/g] | Activity (Liver [7]) [µg/g] | Activity (Kidney [8]) [µg/g] | Activity (Kidney [9]) [µg/g] | Activity [10] [µg/g] | Activity (Liver [11]) [µg/g] | Ratio (Caco-2) | Activity (Kidney [12]) [µg/g] | Activity [13] [µg/g] | Activity (Kidney [14]) [µg/g] | Papp A→B at 2 h, 4000 µM [15] [×10⁻⁶ cm/s] | Activity (Femur) [µg/g] | Activity (Kidney [19]) [µg/g] | Activity (Brain [20]) [µg/g] | also measured |
| --- | --- | --- | --- | --- | --- | --- | --- | --- | --- | --- | --- | --- | --- | --- | --- | --- | --- | --- | --- | --- | --- |
| CC1(C)SC(C(=O)O)C(C(=O)O)S1 (configuration not stated) | 4.02 | 3.61 | 0.7 | 56.6 | 29 | 34.54 | 1.36 | 152.9 | 28 | 1.3 | 4.57 | 36.66 | 2.91 | 3.4 | 1.93 | 95.1 | 13.7 | 15.47 | 7.12 | 1.42 | Activity (Brain [16]): 71.33 µg/g; Papp B→A at 2 h, 4000 µM [17]: 4.68 ×10⁻⁶ cm/s; Activity (Brain [18]): 2.42 µg/g; Activity (Kidney [21]): 75.94 µg/g; Activity (Liver [22]): 58.87 µg/g |
| CC1(C)SC(C(=O)O)C(C(=O)N[C@@H](CC(N)=O)C(=O)O)S1 (some centres not stated) | 3.99 | 3.74 | 0.69 | 57.5 | 31.3 | 34.95 | 1.38 | 153.07 | 28.13 | 1.42 | 4.71 | 37.92 | 3.23 | 3.72 | 2.12 | 94.84 | 16.6 | 16.62 | 7.06 | 0.58 | Activity (Brain [16]): 71.3 µg/g; Papp B→A at 2 h, 4000 µM [17]: 5.15 ×10⁻⁶ cm/s; Activity (Brain [18]): 2.58 µg/g; Activity (Kidney [21]): 76.36 µg/g; Activity (Liver [22]): 60.41 µg/g |
| CC(C)(S)C(N)C(=O)O (racemic) [DL-PENICILLAMINE] | 3.52 | – | – | – | – | – | – | – | – | – | 3.26 | – | 1.14 | – | 1.94 | – | 13.1 | 14.99 | 7.24 | 1.61 | Papp B→A at 2 h, 4000 µM [17]: 11.5 ×10⁻⁶ cm/s |
| CC1(C)SC(C(=O)O)C(C(=O)N[C@@H](CCC(=O)O)C(=O)O)S1 (some centres not stated) | 5.64 | 3.72 | 0.77 | 57.57 | 30.5 | 34.99 | 1.4 | 154.4 | 28.16 | 1.35 | 4.49 | 38.01 | – | 3.73 | 2.65 | 93.97 | – | 13.69 | 7.21 | 1.22 | Activity (Brain [16]): 69.99 µg/g; Activity (Brain [18]): 2.5 µg/g; Activity (Kidney [21]): 77.45 µg/g; Activity (Liver [22]): 60.4 µg/g |
| CC(C)[C@H](NC(=O)C1SC(C)(C)SC1C(=O)O)C(=O)O (some centres not stated) | 3.19 | 3.51 | 0.76 | 57.35 | 29.9 | 34.51 | 1.4 | 155.25 | 27.64 | 1.4 | 4.76 | 36.49 | – | 3.62 | 2.65 | 95.56 | – | 14.93 | 6.16 | 1.49 | Activity (Brain [16]): 72 µg/g; Activity (Brain [18]): 2.55 µg/g; Activity (Kidney [21]): 76.97 µg/g; Activity (Liver [22]): 60.24 µg/g |
| O=C([O-])C(S)C(S)C(=O)[O-].[Na+].[Na+] (configuration not stated) | 4.75 | – | – | – | – | – | – | – | – | – | 4.59 | – | 1.1 | – | 1.79 | – | 11 | 14.31 | 6.23 | 1.72 | Papp B→A at 2 h, 4000 µM [17]: 10 ×10⁻⁶ cm/s |
| CSCC[C@H](NC(=O)C1SC(C)(C)SC1C(=O)O)C(=O)O (some centres not stated) | 3.51 | 3.59 | 0.73 | 56.6 | 30 | 33.66 | 1.39 | 153.33 | 27.79 | 1.37 | 4.35 | 36.78 | 3.11 | 3.65 | 2.26 | 93.88 | 15.7 | 13.71 | 6.36 | 0.91 | Activity (Brain [16]): 70.51 µg/g; Papp B→A at 2 h, 4000 µM [17]: 5.05 ×10⁻⁶ cm/s; Activity (Brain [18]): 2.41 µg/g; Activity (Kidney [21]): 77.39 µg/g; Activity (Liver [22]): 59.64 µg/g |
